Experimental data reported in article PMC11529722 (Science Advances, 2024).

Tests used:
[1] = system: pepsin; test: pepsin in hydrochloric acid solution; settings: 37°C, up to 150 min
[2] = system: elastase; test: elastase; settings: set for optimal enzyme activity, up to 1 hour
[3] = system: pronase; test: pronase; settings: set for optimal enzyme activity, up to 1 hour
[4] = system: chymotrypsin; test: chymotrypsin; settings: set for optimal enzyme activity, up to 1 hour
[5] = system: R6/2 mice; test: In vivo efficacy in HD R6/2 mice: body weight, survival, behavior; design: species or system mouse
Method in brief: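 Male hemizygous R6/2 mice (HD exon 1, 100–150 CAG) and WT littermates. Saline, peptide (3 mg kg⁻¹ day⁻¹) or polymer (1.69 mg kg⁻¹ day⁻¹) given by subcutaneous 28-day osmotic pump from 6 weeks; pump replaced after 4 weeks. Weekly tail suspension 20 s, weeks 7–13, clasping scored 0–3. Body weight and survival recorded throughout. 13–32 mice/group for behaviour.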

[6] = system: C57BL/6J mice; test: Toxicity in C57BL/6J mice: complete blood count; format: in vivo, mouse; settings: C57BL/6J WT mice, 3 mg/kg with respect to peptide, Alzet osmotic pump, 8 weeks
Method in brief: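 Healthy male C57BL/6J mice in three groups (n = 3 to 4 per group) received test compound at 3 mg/kg with respect to peptide, or saline as negative control, via subcutaneously implanted osmotic pump for 8 weeks.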

[7] = system: pronase, chymotrypsin, elastase; test: Enzyme degradation resistance by SDS-PAGE; format: in vitro ADME; settings: treated separately with pronase, chymotrypsin and elastase for 1 hour, Coomassie Blue
[8] = molecular target: pepsin (Sus scrofa, UniProt P00791); test: Enzymatic degradation assay with pepsin by HPLC; format: in vitro ADME; settings: pepsin 0.1 μM, pH 2, peptide 200 μM, 37°C, up to 150 min, analytical HPLC
Sequence of pepsin (Sus scrofa, UniProt P00791) (P00791 60-385): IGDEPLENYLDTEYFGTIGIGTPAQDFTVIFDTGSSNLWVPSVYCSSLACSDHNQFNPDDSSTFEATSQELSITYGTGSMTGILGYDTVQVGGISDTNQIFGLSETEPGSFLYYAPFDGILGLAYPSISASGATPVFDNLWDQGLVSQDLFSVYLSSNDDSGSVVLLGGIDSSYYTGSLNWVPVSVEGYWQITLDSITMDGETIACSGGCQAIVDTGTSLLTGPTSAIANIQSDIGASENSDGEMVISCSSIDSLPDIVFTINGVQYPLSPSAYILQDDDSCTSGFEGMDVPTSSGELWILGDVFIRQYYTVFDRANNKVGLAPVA

[9] = system: HdhQ111 cells; test: Mitochondrial fragmentation assay; format: cell-based, mouse; settings: 3 μM three times for 3 days, anti-Tom20, at least 95 cells per group, n = 3
Method in brief: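 HdhQ111 cells dosed at 3 μM three times over 3 days. Fixed in 4% PFA 20 min, permeabilised with 0.1% Triton X-100, blocked with 2% goat serum. Anti-Tom20 (1:4000) overnight at 4°C, Alexa 488 secondary 2 h RT, Hoechst nuclei stain. Confocal imaging; % cells with fragmented mitochondria, ≥95 cells/group, ≥3 independent replicates.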

[10] = system: R6/2 mice; test: Neuropathology in striatum of R6/2 mice; format: in vivo, mouse; settings: 13-week-old R6/2 mice
[11] = system: C3a in human serum; test: C3a complement activation ELISA; settings: human serum 4 hours; P1 at 9.9 and 33 μM (3 and 10 mg/kg); n = 4
Method in brief: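 Test compound incubated in human serum at 1:250 and 1:500 (compound:serum) for 4 h, then diluted. C3a ELISA: 2 h in C3a antibody-coated wells with shaking, 3 washes, biotin primary antibody 1 h, washes, streptavidin 1 h, substrate 30 min, absorbance 450 nm. Cobra venom factor positive control; DPBS vehicle.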

[12] = system: R6/2 mice; test: VCP level in striatal mitochondrial fractions of R6/2 mice; format: in vivo, mouse; settings: 13-week-old R6/2 mice, WB, ATPB loading control
Method in brief: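 Striatum of 13-week-old pump-dosed mice homogenised in 250 mM sucrose, 20 mM Hepes pH 7.5, 10 mM KCl, 1.5 mM MgCl₂, EDTA/EGTA. Passed 20× through a 25-gauge needle, iced 30 min. Spun 800g 10 min, then supernatant 10,000g 20 min at 4°C; pellet washed and re-spun. Mitochondria lysed in 1% Triton X-100; VCP Western blot, ATPB loading control.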

[13] = molecular target: VCP protein (Homo sapiens, UniProt P55072); test: BLI; format: binding; settings: immobilized VCP
Sequence of VCP protein (P55072 whole entry, species assumed): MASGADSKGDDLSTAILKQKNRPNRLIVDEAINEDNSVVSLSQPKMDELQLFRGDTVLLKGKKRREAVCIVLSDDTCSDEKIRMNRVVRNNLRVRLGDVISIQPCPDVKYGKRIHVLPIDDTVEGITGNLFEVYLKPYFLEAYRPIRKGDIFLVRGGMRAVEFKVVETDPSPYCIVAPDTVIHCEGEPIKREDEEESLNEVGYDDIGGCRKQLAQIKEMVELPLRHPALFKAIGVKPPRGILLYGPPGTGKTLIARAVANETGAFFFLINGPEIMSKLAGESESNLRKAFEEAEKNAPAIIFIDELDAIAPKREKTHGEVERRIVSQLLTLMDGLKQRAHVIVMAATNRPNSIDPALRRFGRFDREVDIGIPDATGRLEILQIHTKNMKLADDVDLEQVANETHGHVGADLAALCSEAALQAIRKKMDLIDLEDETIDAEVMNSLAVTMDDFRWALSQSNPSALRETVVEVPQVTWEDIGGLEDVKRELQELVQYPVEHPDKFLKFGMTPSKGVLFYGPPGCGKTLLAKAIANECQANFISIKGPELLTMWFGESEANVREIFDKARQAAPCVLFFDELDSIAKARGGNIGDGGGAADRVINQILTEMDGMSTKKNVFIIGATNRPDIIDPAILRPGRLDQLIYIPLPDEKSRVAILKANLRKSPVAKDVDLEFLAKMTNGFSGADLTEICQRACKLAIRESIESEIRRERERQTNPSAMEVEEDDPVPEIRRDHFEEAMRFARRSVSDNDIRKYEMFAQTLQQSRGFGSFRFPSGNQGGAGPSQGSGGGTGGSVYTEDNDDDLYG
Method in brief: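 Anti-His biosensor hydrated, then His-tagged VCP (50 µg/ml in sodium acetate buffer, pH 6.5) immobilized. Test compound (peptide or polymer) dissolved in tris buffer (pH 8.4) and run over a range of concentrations as analyte. KD, on-rate (ka) and off-rate (kd) were measured for each analyte by biolayer interferometry (BLItz).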

[14] = system: red blood cells; test: Hemocompatibility: hemolysis; settings: human red blood cells in PBS, 37°C, 1 hour, absorbance 405 nm, n = 4
Method in brief: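 Na citrate-anticoagulated whole human blood spun 500g 5 min. Plasma replaced with 150 mM NaCl; wash repeated twice more; RBCs resuspended in PBS. Compound added 1:20 (v/v) to RBC suspension, 37°C 1 h, n = 4. Spun 500g 5 min; supernatant transferred for reading. 20% Triton X-100 positive control; PBS vehicle.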

[15] = system: C57BL/6J mice; test: Toxicity in C57BL/6J mice: histopathology scoring; format: in vivo, mouse; settings: C57BL/6J WT mice, 3 mg/kg with respect to peptide, Alzet osmotic pump, 8 weeks, blinded pathologist
Method in brief: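 Male C57BL/6J mice, three groups of n = 3–4. Saline, peptide or polymer (3 mg/kg with respect to peptide) given by subcutaneous osmotic pump for 8 weeks.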

## HVLVMSATRR
[1]
  not cleaved: no cleavage observed for up to 150 min
[2]
  not cleaved: maintained molecular weight after 1 hour
[3]
  not cleaved: maintained molecular weight after 1 hour
[4]
  not cleaved: maintained molecular weight after 1 hour

## HVLVMSATRR [P1]
[5]; WT littermates, P1 1.69 mg kg^−1 day^−1, 6 to 13 weeks of age
  effects of treatment on WT mice: no significant effects on motor activity, body weight, or neuropathology
[5]; male R6/2 mice, 3 mg kg^−1 day^−1 per peptide (P1 1.69 mg kg^−1 day^−1), Alzet pump, 6 to 13 weeks of age
  body weight vs R6/2 saline control: significantly inhibiting weight loss
[5]; male R6/2 mice, 3 mg kg^−1 day^−1 per peptide, Alzet pump, 6 to 13 weeks of age
  survival vs R6/2 saline control: extended survival
[5]; male R6/2 mice, tail suspension test
  clasping times compared to HV3-TAT-treated mice: shorter clasping times
[5]; male R6/2 mice, tail suspension test weekly, 3 mg kg^−1 day^−1 per peptide, Alzet pump
  hindlimb clasping behavior: attenuated the clasping behavior
[6]
  complete blood count and blood chemistry profile vs saline: no significant deviation of any markers
[7]
  molecular weight after enzyme treatment (gel electrophoresis): maintained molecular weight
[8]
  cleavage by pepsin: no cleavage observed
[9]
  mitochondrial fragmentation vs vehicle: marked reduction in the number of fragmented mitochondria
[10]; Western blot
  striatal BDNF level compared to the HV3-TAT treatment group: significantly higher level of BDNF
[10]; anti-Htt EM48 staining, n = 6
  mtHtt aggregates in striatum vs saline-treated R6/2 mice: reduced number of mtHtt aggregates
[10]; n = 6
  DARPP-32 immunohistochemical staining in striatum: Enhanced levels of DARPP-32
[11]
  C3a complement activation compared to vehicle: did not show a statistically significant difference in activity
[12]
  VCP level on striatal mitochondria: blocks aberrant VCP mitochondrial translocation
[13]
  fold decrease in dissociation constant compared to the HV3-TAT peptide: 150 fold
[13]; dissociation rate constant
  koff: 2.5e-05 s⁻¹
[14]
  hemolytic activity compared to vehicle control: nonsignificant
[15]
  organ pathology vs saline control group: no significant differences in pathology
